The target of experiment [1] is T1, N-acylethanolamine-hydrolyzing acid amidase (Homo sapiens, UniProt Q02083).
T1 sequence (Q02083 whole entry): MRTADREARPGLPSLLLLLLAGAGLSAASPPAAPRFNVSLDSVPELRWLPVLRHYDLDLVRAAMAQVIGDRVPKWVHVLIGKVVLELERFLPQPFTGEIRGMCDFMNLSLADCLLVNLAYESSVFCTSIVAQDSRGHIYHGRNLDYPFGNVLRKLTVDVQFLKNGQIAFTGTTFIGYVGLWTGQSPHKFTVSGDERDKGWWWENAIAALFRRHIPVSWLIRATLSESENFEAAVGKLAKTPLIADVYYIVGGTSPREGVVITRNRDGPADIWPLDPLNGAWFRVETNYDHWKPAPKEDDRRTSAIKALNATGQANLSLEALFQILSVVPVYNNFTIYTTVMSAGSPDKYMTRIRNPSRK
The experiment in a line: Inhibition of C-terminal His-6-tagged recombinant human spleen NAAA enzyme expressed in HEK293 cells. The class given is cell-based. The gist of the method: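 Stable HEK293 clone (G418 selection) expressing h-NAAA; cell pellets sonicated, then membrane fraction prepared by centrifugation with a freeze/thaw step. 10 μg protein preincubated 30 min at 37 °C with inhibitor in citrate/phosphate buffer pH 4.5 (0.1% Triton X-100, 3 mM DTT). Duplicates then given 50 μM 10-cis-heptadecenoylethanolamide for 30 min at 37 °C. Heptadecenoic acid measured by UPLC-MS; IC50 from fixed-slope nonlinear regression.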

A short description of experiment [2]: Selectivity ratio of IC50 for rat NAAA to IC50 for human NAAA.
Experiment [3] deals with T2, Acid ceramidase (Rattus norvegicus) (UniProt Q6P7S1).
T2 sequence (whole entry): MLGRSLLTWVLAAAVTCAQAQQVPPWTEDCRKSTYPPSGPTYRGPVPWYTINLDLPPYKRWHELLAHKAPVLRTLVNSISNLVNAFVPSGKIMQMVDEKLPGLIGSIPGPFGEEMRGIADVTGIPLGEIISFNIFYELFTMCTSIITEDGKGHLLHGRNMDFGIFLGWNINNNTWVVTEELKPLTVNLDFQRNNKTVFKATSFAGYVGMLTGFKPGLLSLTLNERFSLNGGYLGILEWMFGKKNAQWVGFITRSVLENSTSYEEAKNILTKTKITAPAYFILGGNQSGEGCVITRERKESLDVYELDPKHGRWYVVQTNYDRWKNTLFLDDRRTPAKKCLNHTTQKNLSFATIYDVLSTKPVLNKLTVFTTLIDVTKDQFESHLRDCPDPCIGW
The experiment in a line: Inhibition of rat lung acid ceramidase overexpressed in HEK293 cells using N-Lauroyl ceramide as substrate preincubated at 10 uM for 30 mins followed by substrate addition by LC-MS analysis. The class given is cell-based. Summed up: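 Enzyme (25 μg) from HEK293 cells overexpressing rat AC was preincubated with compound for 30 min at 37 °C in 100 mM NaH2PO4, 100 mM trisodium citrate, 0.1% Triton X-100, 3 mM DTT, pH 4.5. Then 100 μM N-lauroyl ceramide was added. Lauric acid (m/z 199) was measured by negative-ion LC-MS with heptadecanoic acid (m/z 269) as internal standard.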

In experiment [4] the target is T3, Fatty-acid amide hydrolase 1 (Rattus norvegicus) (UniProt P97612).
T3 sequence (whole entry): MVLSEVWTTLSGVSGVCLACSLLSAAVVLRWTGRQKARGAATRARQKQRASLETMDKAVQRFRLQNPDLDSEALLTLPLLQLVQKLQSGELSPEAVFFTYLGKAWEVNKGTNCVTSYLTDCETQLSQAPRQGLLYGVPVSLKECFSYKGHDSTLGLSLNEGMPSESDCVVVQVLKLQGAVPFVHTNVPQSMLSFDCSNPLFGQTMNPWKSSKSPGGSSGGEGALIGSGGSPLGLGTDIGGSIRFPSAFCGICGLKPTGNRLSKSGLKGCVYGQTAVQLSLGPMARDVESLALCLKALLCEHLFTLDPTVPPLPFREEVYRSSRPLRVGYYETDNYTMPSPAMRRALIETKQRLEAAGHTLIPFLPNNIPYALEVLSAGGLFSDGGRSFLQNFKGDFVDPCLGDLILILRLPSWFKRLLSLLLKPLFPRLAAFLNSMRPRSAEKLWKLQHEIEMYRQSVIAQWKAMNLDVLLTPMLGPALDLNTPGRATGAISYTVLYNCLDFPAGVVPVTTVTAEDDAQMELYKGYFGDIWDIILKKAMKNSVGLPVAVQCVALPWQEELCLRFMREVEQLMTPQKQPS
As to the kind of experiment: Inhibition of rat brain FAAH using [3H]anandamide as substrate preincubated at 10 uM for 10 mins followed by substrate addition by liquid scintillation counting. The gist of the method: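 Rat brain homogenate (50 μg protein) was preincubated with compound for 10 min. Then 30 min at 37 °C with 1 μM cold AEA plus 0.6 nM [3H]AEA in 50 mM Tris pH 7.4 containing 0.05% fatty-acid-free BSA. Stopped with cold CHCl3/MeOH 1:1, and the aqueous phase was counted.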

Experiment [5] concerns the target T4, N-acylethanolamine-hydrolyzing acid amidase (Rattus norvegicus, UniProt Q5KTC7).
T4 sequence (Q5KTC7 whole entry): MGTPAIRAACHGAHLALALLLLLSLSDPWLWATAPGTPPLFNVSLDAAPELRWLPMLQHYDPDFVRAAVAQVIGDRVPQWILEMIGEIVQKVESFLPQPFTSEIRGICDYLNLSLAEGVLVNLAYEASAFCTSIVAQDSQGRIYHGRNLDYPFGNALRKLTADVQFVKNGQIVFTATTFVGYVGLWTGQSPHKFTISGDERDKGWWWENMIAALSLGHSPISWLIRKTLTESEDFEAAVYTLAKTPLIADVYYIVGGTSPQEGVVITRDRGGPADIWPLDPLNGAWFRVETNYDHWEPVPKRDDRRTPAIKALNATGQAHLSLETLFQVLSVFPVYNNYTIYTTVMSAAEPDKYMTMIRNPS
As to the kind of experiment: Inhibition of Sprague Dawley rat lung native NAAA enzyme using heptadecenoylethanolamide as substrate preincubated for 30 mins followed by substrate addition measured after 30 mins by UPLC-MS analysis. Summed up: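 Native enzyme from lungs of male Sprague-Dawley rats (275-300 g). Lungs were homogenized in 20 mM Tris-HCl pH 7.4 with 0.32 M sucrose, spun at 800g, then the supernatant at 12000g. The pellet was freeze/thawed in PBS, and the final 105000g pellet was used. Protein (10 μg) was preincubated with compound or vehicle for 30 min at 37 °C in NaH2PO4/citrate buffer pH 4.5 with 0.1% Triton X-100 and 3 mM DTT. Then 50 μM substrate, 37 °C, 30 min, duplicates. Heptadecenoic acid quantified against heptadecanoic acid internal standard. IC50 by fixed-slope nonlinear regression.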

As usually defined, the IC50 is the midpoint of a concentration-inhibition curve. By inhibition is commonly meant the share of the control response that was lost under treatment. For `C[C@@H]1OC(=O)[C@@H]1NC(=O)OCCCOCc1ccccc1`, in experiment [1], the IC50 is 20 nM. Moreover, the Ratio IC50 in experiment [2] came to 2. Moreover, the inhibition in experiment [3] and in experiment [4] was under 10% in each case. In the case of `CC(C)C(CCCCc1ccccc1)OC(=O)N[C@H]1C(=O)O[C@H]1C` (stereo partly drawn), the IC50 in experiment [5] (read-out: IC50) is 80 nM. Take `CC(C)C(CCCCc1ccccc1)OC(=O)N[C@H]1C(=O)O[C@H]1C` (single isomer, unassigned; diastereomer 2): the IC50 in experiment [5] (read-out: IC50) turned out to be 12200 nM. In the case of `C[C@@H]1OC(=O)[C@@H]1NC(=O)OCCCCCC1CCCCC1`, in experiment [2], the Ratio IC50 was 2. Further, the inhibition in experiment [3] and in experiment [4] was under 10% throughout. The IC50 in experiment [5] (read-out: IC50) was determined as 13 nM. Regarding `CC(CCCCc1ccccc1)OC(=O)N[C@H]1C(=O)O[C@H]1C` (single isomer, unassigned; diastereomer 2), in experiment [5] (read-out: IC50), the concentration for half-maximal inhibition (IC50) amounted to 5100 nM. For the molecule `C[C@@H]1OC(=O)[C@@H]1N(C)C(=O)OCCCCCc1ccccc1`, the IC50 result in experiment [5] was “Not Active”. As for `CCCCCCC[C@@H](C)OC(=O)N[C@H]1C(=O)O[C@H]1C`, in experiment [5] (read-out: IC50), the IC50 was determined as 270 nM. With `C[C@@H]1OC(=O)[C@@H]1NC(=O)OCCCCCc1ccccc1`, the Ratio IC50 in experiment [2] was found to be 2. Also, the inhibition in experiment [3] and in experiment [4] was under 10% each time. Turning to `CC(CCCCc1ccccc1)OC(=O)N[C@H]1C(=O)O[C@H]1C` (single isomer, unassigned; diastereomer 1), in experiment [5] (read-out: IC50), the IC50 stood at 18 nM. On to `C[C@@H]1OC(=O)[C@@H]1NC(=O)OCc1cccc(-c2ccccc2)c1`, for which the IC50 in experiment [5] (read-out: IC50) was 23000 nM. Turning to `C[C@H]1OC(=O)[C@@H]1NC(=O)OCCCCCc1ccccc1`, the IC50 in experiment [5] (read-out: IC50) was found to be 20 nM. As to `CCCCCCCC(C)OC(=O)N[C@H]1C(=O)O[C@H]1C` (mixture of isomers), the IC50 in experiment [5] (read-out: IC50) is 60 nM. In the case of `C[C@@H]1OC(=O)[C@@H]1NC(=O)OCc1ccc(-c2ccccc2)cc1`, the results for the inhibition in experiment [3] and in experiment [4] were 30% and under 10%, respectively. For `CCCCCOC(=O)N[C@H]1C(=O)O[C@H]1C`, the IC50 in experiment [5] (read-out: IC50) came out at 760 nM. Consider `C[C@@H]1OC(=O)[C@@H]1NC(=O)OCCCc1ccccc1`, for which the IC50 in experiment [5] (read-out: IC50) came to 90 nM. For `CC(CCCCc1ccccc1)OC(=O)N[C@H]1C(=O)O[C@H]1C` (mixture of isomers), the IC50 in experiment [5] (read-out: IC50) worked out at 29 nM. On to `CCCCCCC[C@H](C)OC(=O)N[C@H]1C(=O)O[C@H]1C`, for which the Ratio IC50 in experiment [2] was determined as 2. The figures for the inhibition in experiment [3] and in experiment [4] were 45% and 19%, respectively.

The values are drawn from ChEMBL document CHEMBL2417404, “Synthesis and structure-activity relationship (SAR) of 2-methyl-4-oxo-3-oxetanylcarbamic acid esters, a class of potent N-acylethanolamine acid amidase (NAAA) inhibitors” (J Med Chem, 2013).
